Measured values from ChEMBL document CHEMBL3616437, “Thiazole compounds with activity against Cryptococcus gattii and Cryptococcus neoformans in vitro” (Eur J Med Chem, 2015).
In brackets after ≈: the same amount, converted by molar mass.

Legend:
Cryptococcus neoformans [1] = experiment: Antifungal activity against Cryptococcus neoformans ATCC 24067 after 48 to 72 hrs by broth microdilution method; assay type: functional
Outline: (§1)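 CLSI M27-A3 broth microdilution. Isolates subcultured twice on SDA, 48 h at 35°C. Saline suspension adjusted to 70% transmittance at 530 nm, then diluted to 1-5 x10^3 cells/mL in RPMI with L-glutamine, 0.165 M MOPS, pH 7.0. Compounds in DMSO, tested at […]. 35°C for 48-72 h. MIC read visually as the lowest concentration giving an optically clear well.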

Vero = experiment: Cytotoxicity against African green monkey Vero cells assessed as cell viability measured after 48 hrs by MTT assay; assay type: cell-based; conditions: Chlorocebus sabaeus
Outline: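 VERO cells in D-MEM with 5% FBS, used up to 20 passages. Seeded 1 x 10^4 cells/well, pre-incubated 24 h at 37°C. Exposed 48 h at 37°C, 5% CO2, to eight nonserial dilutions from 100 to 0.0128 µM, with 0.5% DMSO control. MTT reduction read-out, corrected for background and blank. IC50 reported as median with 95% CI. Triplicate, two independent experiments.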

[2] = Cytotoxicity against C57BL/6 mouse peritoneal macrophages assessed as cell viability measured after 48 hrs by MTT assay; assay type: cell-based; conditions: C57BL/6, Peritoneal macrophage cell
Outline: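 Thioglycollate-elicited peritoneal macrophages from male C57BL/6 mice, 6–8 weeks old, in RPMI with 10% FBS. Seeded 1 x 10^5 cells/well, pre-incubated 24 h at 37°C. Exposed 48 h at 37°C, 5% CO2, to eight nonserial dilutions from 100 to 0.0128 µM, with 0.5% DMSO control. MTT read-out, % inhibition versus DMSO control. IC50 reported as median with 95% CI. Triplicate, two independent experiments.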

[3] = Selectivity index, ratio of IC50 for African green monkey Vero cells to MIC for Cryptococcus neoformans ATCC 24067; assay type: toxicity, cell-based
[4] = Selectivity index, ratio of IC50 for C57BL/6 mouse peritoneal macrophages to MIC for Cryptococcus neoformans ATCC 24067
Outline: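 SI = IC50/MIC. Thioglycollate-elicited peritoneal macrophages from C57BL/6 mice are seeded at 1 x 10^5/well. They are exposed for 48 h at 37°C to eight concentrations from 100 to 0.0128 µM. Viability read by MTT versus 0.5% DMSO control, triplicate in two experiments.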

[5] = system: Cryptococcus bacillisporus; experiment: Antifungal activity against Cryptococcus gattii ATCC 32608 after 48 to 72 hrs by broth microdilution method; assay type: functional
Outline: (§2)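 CLSI M27-A3 broth microdilution in RPMI with L-glutamine, buffered to pH 7.0 with 0.165 M MOPS. Colonies grown twice on SDA, 48 h at 35°C. Inoculum set to 70% transmittance at 530 nm, then diluted to 1-5 x10^3 cells/mL. Test agents dissolved in DMSO, serially diluted, tested at 0.1 to 62.5 µM. Plates held at 35°C for 48-72 h. MIC is the lowest concentration giving an optically clear well, read visually against drug-free growth controls.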

[6] = system: Cryptococcus gattii species complex; experiment: Antifungal activity against Cryptococcus gattii 23/10993 after 48 to 72 hrs by broth microdilution method; assay type: functional, Cryptococcus bacillisporus; outline: as §2
[7] = system: Cryptococcus gattii species complex; experiment: Antifungal activity against Cryptococcus gattii L28/02 after 48 to 72 hrs by broth microdilution method; assay type: functional, Cryptococcus bacillisporus; outline: as §2
[8] = system: Cryptococcus gattii species complex; experiment: Antifungal activity against Cryptococcus gattii 547/OTTI-97-PI-10 after 48 to 72 hrs by broth microdilution method; assay type: functional, Cryptococcus bacillisporus; outline: as §2
[9] = system: Cryptococcus gattii species complex; experiment: Antifungal activity against Cryptococcus gattii 135L/03 after 48 to 72 hrs by broth microdilution method; assay type: functional, Cryptococcus bacillisporus; outline: as §2
[10] = system: Cryptococcus gattii species complex; experiment: Antifungal activity against Cryptococcus gattii 196L/03 after 48 to 72 hrs by broth microdilution method; assay type: functional, Cryptococcus bacillisporus; outline: as §2
[11] = system: Cryptococcus gattii species complex; experiment: Antifungal activity against Cryptococcus gattii L27/01 after 48 to 72 hrs by broth microdilution method; assay type: functional, Cryptococcus bacillisporus; outline: as §2
[12] = system: Cryptococcus gattii species complex; experiment: Antifungal activity against Cryptococcus gattii ICB181 after 48 to 72 hrs by broth microdilution method; assay type: functional, Cryptococcus bacillisporus; outline: as §2
[13] = system: Cryptococcus gattii species complex; experiment: Antifungal activity against Cryptococcus gattii L24/01 after 48 to 72 hrs by broth microdilution method; assay type: functional, Cryptococcus bacillisporus; outline: as §2
[14] = system: Cryptococcus gattii species complex; experiment: Antifungal activity against Cryptococcus gattii LMM818 after 48 to 72 hrs by broth microdilution method; assay type: functional, Cryptococcus bacillisporus; outline: as §2
[15] = system: Cryptococcus gattii species complex; experiment: Antifungal activity against Cryptococcus gattii 1913ER after 48 to 72 hrs by broth microdilution method; assay type: functional, Cryptococcus bacillisporus; outline: as §2
Cryptococcus neoformans [16] = experiment: Antifungal activity against Cryptococcus neoformans ATCC 28957 after 48 to 72 hrs by broth microdilution method; assay type: functional; outline: as §1
Cryptococcus neoformans [17] = experiment: Antifungal activity against Cryptococcus neoformans ATCC 62066 after 48 to 72 hrs by broth microdilution method; assay type: functional
Cryptococcus neoformans [18] = experiment: Antifungal activity against Cryptococcus neoformans CN31 after 48 to 72 hrs by broth microdilution method; assay type: functional; outline: as §1
Cryptococcus neoformans [19] = experiment: Antifungal activity against Cryptococcus neoformans 96806 after 48 to 72 hrs by broth microdilution method; assay type: functional; outline: as §1
Cryptococcus neoformans [20] = experiment: Antifungal activity against Cryptococcus neoformans 5396 after 48 to 72 hrs by broth microdilution method; assay type: functional; outline: as §1
Cryptococcus neoformans [21] = experiment: Antifungal activity against Cryptococcus neoformans LMM820 after 48 to 72 hrs by broth microdilution method; assay type: functional; outline: as §1
Cryptococcus neoformans [22] = experiment: Antifungal activity against Cryptococcus neoformans F10 after 48 to 72 hrs by broth microdilution method; assay type: functional; outline: as §1
Cryptococcus neoformans [23] = experiment: Antifungal activity against Cryptococcus neoformans 28JF after 48 to 72 hrs by broth microdilution method; assay type: functional; outline: as §1
Cryptococcus neoformans [24] = experiment: Antifungal activity against Cryptococcus neoformans VM-MCMMPI after 48 to 72 hrs by broth microdilution method; assay type: functional; outline: as §1
Cryptococcus neoformans [25] = experiment: Antifungal activity against Cryptococcus neoformans 27JF after 48 to 72 hrs by broth microdilution method; assay type: functional; outline: as §1
Cryptococcus neoformans [26] = experiment: Antifungal activity against Cryptococcus neoformans WP after 48 to 72 hrs by broth microdilution method; assay type: functional; outline: as §1

OC(Cn1cncn1)(Cn1cncn1)c1ccc(F)cc1F [FLUCONAZOLE]
MIC (Cryptococcus neoformans [1]): 7.8 µM (≈ 2.39 µg/mL) | IC50 (Vero): > 100 µM | IC50 [2]: > 100 µM | selectivity ratio [3]: 15.7 | Ratio [4]: 15.74 | MFC [5]: 62.5 µM (≈ 19.1 µg/mL) | MIC [5]: 13 µM (≈ 3.98 µg/mL) | MFC [6]: > 62.5 µM | MIC [6]: 13 µM (≈ 3.98 µg/mL) | MFC [7]: > 62.5 µM | MIC [7]: 26 µM (≈ 7.96 µg/mL) | MFC [8]: > 62.5 µM | MIC [8]: 13 µM (≈ 3.98 µg/mL) | MFC [9]: 31.3 µM (≈ 9.59 µg/mL) | MIC [9]: 7.8 µM (≈ 2.39 µg/mL) | MFC [10]: > 62.5 µM | MIC [10]: 26 µM (≈ 7.96 µg/mL) | MFC [11]: > 62.5 µM | MIC [11]: 41.7 µM (≈ 12.8 µg/mL) | MFC [12]: 62.5 µM (≈ 19.1 µg/mL) | MIC [12]: 10.4 µM (≈ 3.19 µg/mL) | MFC [13]: > 62.5 µM | MIC [13]: 13 µM (≈ 3.98 µg/mL) | MFC [14]: > 62.5 µM | MIC [14]: 20.8 µM (≈ 6.37 µg/mL) | MFC [15]: > 62.5 µM | MIC [15]: 13 µM (≈ 3.98 µg/mL) | MFC (Cryptococcus neoformans [16]): 62.5 µM (≈ 19.1 µg/mL) | MIC (Cryptococcus neoformans [16]): 3.2 µM (≈ 0.98 µg/mL) | MFC (Cryptococcus neoformans [17]): > 62.5 µM | MIC (Cryptococcus neoformans [17]): 13 µM (≈ 3.98 µg/mL) | MFC (Cryptococcus neoformans [18]): 31.2 µM (≈ 9.57 µg/mL) | MIC (Cryptococcus neoformans [18]): 6.5 µM (≈ 1.99 µg/mL) | MFC (Cryptococcus neoformans [19]): > 62.5 µM | MIC (Cryptococcus neoformans [19]): 31.2 µM (≈ 9.56 µg/mL) | MFC (Cryptococcus neoformans [20]): 62.5 µM (≈ 19.1 µg/mL) | MIC (Cryptococcus neoformans [20]): 23.4 µM (≈ 7.17 µg/mL) | MFC (Cryptococcus neoformans [21]): 62.5 µM (≈ 19.1 µg/mL) | MIC (Cryptococcus neoformans [21]): 13 µM (≈ 3.98 µg/mL) | MFC (Cryptococcus neoformans [22]): > 62.5 µM | MIC (Cryptococcus neoformans [22]): 10.4 µM (≈ 3.19 µg/mL) | MFC (Cryptococcus neoformans [23]): > 62.6 µM | MIC (Cryptococcus neoformans [23]): 7.8 µM (≈ 2.39 µg/mL) | MFC (Cryptococcus neoformans [24]): 15.6 µM (≈ 4.78 µg/mL) | MIC (Cryptococcus neoformans [24]): 11.7 µM (≈ 3.58 µg/mL) | MFC (Cryptococcus neoformans [25]): > 62.5 µM | MIC (Cryptococcus neoformans [25]): 10.4 µM (≈ 3.19 µg/mL) | MFC (Cryptococcus neoformans [26]): > 62.5 µM | MIC (Cryptococcus neoformans [26]): 15.6 µM (≈ 4.78 µg/mL)
